Assay results published in ChEMBL document CHEMBL2331346, “Isolation and characterization of unusual hydrazides from Streptomyces sp. impact of the cultivation support and extraction procedure” (J Nat Prod, 2013).
Active and inactive are the calls of the source. The calls are words filed in the database; no cut-off is given here.

Tests used:
HCT-116 = assay: Cytotoxicity against human HCT116 cells assessed as inhibition of cell proliferation after 72 hrs by […]; format: functional, cell-based; conditions: for IC50: HCT-116, 72 h
Summary of the method: (§1)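 Cells were grown in D-MEM with 10% fetal calf serum plus penicillin, streptomycin and fungizone, then plated in 96-well plates. After 24 h growth they were treated from 100 μM to 10 nM, with compounds in DMSO (final DMSO 1% to 3%). MTS reagent was added at 72 h and absorbance read at 490 nm versus untreated cells. IC50 came from separate duplicate experiments.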

Micrococcus luteus = assay: Antibacterial activity against Micrococcus luteus ATCC 10240 by disk inhibition zone method; format: functional, organism-based
Summary of the method: (§2)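 Disk inhibition zone method against the three strains. Reference antibiotics were gentamicin at 10 μg and chloramphenicol at 30 μg. Inhibition zones were compared with these disks.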

Bacillus subtilis = assay: Antibacterial activity against Bacillus subtilis ATCC 6633 by disk inhibition zone method; format: functional, organism-based; summary of the method: as §2
MCF7 = assay: Cytotoxicity against human MCF7 cells assessed as inhibition of cell proliferation after 72 hrs by […]; format: functional, cell-based; summary of the method: as §1
BL-21 = assay: (§3) Inhibition of His-tagged Escherichia coli DnaG primase expressed in Escherichia coli BL-21 cells assessed as inhibition of RNA synthesis complementary to ssDNA using rNTPs measured after 5 mins by microplate spectrofluorometer analysis
Escherichia coli = assay: Antibacterial activity against Escherichia coli ATCC 25922 by disk inhibition zone method; format: functional, organism-based; summary of the method: as §2
HT-29 = assay: Cytotoxicity against human HT-29 cells assessed as inhibition of cell proliferation after 72 hrs by […]; format: functional, cell-based; summary of the method: as §1
MDA-MB-231 = assay: Cytotoxicity against human MDA231 cells assessed as inhibition of cell proliferation after 72 hrs by […]; format: functional, cell-based; summary of the method: as §1
KB = assay: Cytotoxicity against human KB cells assessed as inhibition of cell proliferation after 72 hrs by […] assay; format: functional, cell-based; summary of the method: as §1
[1] = as §3

| IC50 [1] [nM] | SMILES | inhibition (HCT-116) | Activity (Micrococcus luteus) | Activity (Bacillus subtilis) | inhibition (MCF7) | inhibition (BL-21) | Activity (Escherichia coli) | inhibition (HT-29) | inhibition (MDA-MB-231) | inhibition (KB) | IC50 (HCT-116) [nM] | IC50 (KB) [nM] |
| --- | --- | --- | --- | --- | --- | --- | --- | --- | --- | --- | --- | --- |
|  | CCCC/C=C/N(NC(C)=O)C(=O)CO | inactive | inactive | inactive | inactive | inactive | inactive | inactive | inactive | inactive |  |  |
|  | CCCC[C@H]1ON(C(=O)CCC2=CCOC2=O)N=C(C)O[C@H]1O (mixture of isomers) | inactive | inactive | inactive | inactive | inactive | inactive | inactive | inactive | inactive |  |  |
|  | CC(=O)O[C@@]12CO[C@@H]1C[C@H](O)[C@@]1(C)C(=O)[C@H](O)C3=C(C)[C@@H](OC(=O)[C@H](O)[C@@H](NC(=O)OC(C)(C)C)c4ccccc4)C[C@@](O)([C@@H](OC(=O)c4ccccc4)[C@H]21)C3(C)C [DOCETAXEL] |  |  |  |  |  |  |  |  |  | 50 | 0.25 |
| 700000 | CCCC/C=C\N(NC(C)=O)C(=O)C(CO)/N=[N+](\[O-])CCCCCC (configuration not stated) [GERALCIN C] |  | inactive | inactive |  | Dose-dependent effect | inactive |  |  |  | 800 | 800 |
